Each structure is given as a SMILES string.

The target of assay [1] is T1, Nitric oxide synthase, inducible (Mus musculus) (UniProt P29477).
T1 sequence (whole entry): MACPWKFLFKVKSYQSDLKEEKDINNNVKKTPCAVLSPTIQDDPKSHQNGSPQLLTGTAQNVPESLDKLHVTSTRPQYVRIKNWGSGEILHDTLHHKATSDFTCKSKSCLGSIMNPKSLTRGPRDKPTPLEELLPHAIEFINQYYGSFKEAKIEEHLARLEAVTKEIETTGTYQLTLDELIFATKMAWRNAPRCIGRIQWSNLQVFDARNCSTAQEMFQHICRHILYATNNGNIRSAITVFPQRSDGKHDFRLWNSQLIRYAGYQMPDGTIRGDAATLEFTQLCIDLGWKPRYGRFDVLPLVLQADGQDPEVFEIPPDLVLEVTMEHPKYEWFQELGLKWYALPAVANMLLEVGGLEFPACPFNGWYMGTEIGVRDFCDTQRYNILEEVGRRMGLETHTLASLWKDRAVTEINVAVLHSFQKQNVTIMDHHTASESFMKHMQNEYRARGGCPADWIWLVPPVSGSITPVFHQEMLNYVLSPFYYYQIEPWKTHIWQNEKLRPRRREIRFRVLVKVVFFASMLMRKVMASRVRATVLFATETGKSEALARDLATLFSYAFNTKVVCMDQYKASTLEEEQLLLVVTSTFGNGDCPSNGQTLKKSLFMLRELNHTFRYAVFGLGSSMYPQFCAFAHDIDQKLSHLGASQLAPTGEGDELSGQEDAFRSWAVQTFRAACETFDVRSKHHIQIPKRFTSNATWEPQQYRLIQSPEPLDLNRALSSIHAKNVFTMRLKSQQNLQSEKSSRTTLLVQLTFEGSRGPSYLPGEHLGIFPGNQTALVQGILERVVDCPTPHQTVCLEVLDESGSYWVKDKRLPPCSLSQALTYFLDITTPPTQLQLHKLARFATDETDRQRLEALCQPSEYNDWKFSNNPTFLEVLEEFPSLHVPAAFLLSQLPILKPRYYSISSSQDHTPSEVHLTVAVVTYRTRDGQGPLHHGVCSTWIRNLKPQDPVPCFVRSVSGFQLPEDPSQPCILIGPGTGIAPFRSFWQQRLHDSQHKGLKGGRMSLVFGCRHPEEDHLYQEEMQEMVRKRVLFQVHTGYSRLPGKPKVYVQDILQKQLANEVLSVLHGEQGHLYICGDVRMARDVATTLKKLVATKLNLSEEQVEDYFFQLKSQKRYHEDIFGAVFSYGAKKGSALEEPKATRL
The assay is described as follows: Inhibition of iNOS in LPS-stimulated mouse J774 cells assessed as inhibition of nitric oxide generation at 10 uM. The class given is cell-based. In outline: (§1)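 J774 cells plated at 2.5×10^5 cells/ml, adhered 24 h, then given LPS 5 µg/ml for 72 h with compound at 10 µM (DMSO vehicle). Supernatant nitrite measured by Griess reaction, 10 min at room temperature, absorbance at 550 nm against sodium nitrite standard (detection limit 1 µM). NGMMA 500 µM served as control. Mean ± SEM, three experiments in triplicate.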

The target of assay [2] is T2, Prostaglandin G/H synthase 2 (Mus musculus) (UniProt Q05769).
T2 sequence (whole entry): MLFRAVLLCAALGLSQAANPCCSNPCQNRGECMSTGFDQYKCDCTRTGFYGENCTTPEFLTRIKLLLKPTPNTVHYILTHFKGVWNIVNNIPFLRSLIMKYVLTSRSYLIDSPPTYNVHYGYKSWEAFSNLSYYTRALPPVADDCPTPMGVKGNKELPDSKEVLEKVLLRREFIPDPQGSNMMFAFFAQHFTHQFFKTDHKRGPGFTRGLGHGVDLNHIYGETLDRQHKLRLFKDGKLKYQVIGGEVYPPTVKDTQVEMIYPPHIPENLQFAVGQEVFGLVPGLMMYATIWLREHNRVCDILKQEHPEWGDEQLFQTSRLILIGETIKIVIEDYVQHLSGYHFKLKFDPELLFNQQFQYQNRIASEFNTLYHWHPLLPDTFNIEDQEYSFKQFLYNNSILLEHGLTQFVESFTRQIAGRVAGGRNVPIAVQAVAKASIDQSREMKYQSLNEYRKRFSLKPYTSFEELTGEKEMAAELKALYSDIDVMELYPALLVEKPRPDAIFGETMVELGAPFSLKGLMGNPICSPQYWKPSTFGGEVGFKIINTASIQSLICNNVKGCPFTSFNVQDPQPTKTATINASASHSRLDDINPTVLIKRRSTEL
The assay is described as follows: Activation of COX2 in LPS-stimulated mouse J774 cells assessed as stimulation of PGE2 production by […]. On the set-up: concentration or dose not given beside the values. The format is cell-based. The method, boiled down:
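Mouse J774 monocyte-macrophages in DMEM/10% FCS, plated at 2.5×10^5 cells/ml and adhered 24 h. Stimulated with LPS 5 µg/ml for 72 h with compound (10 µM, DMSO vehicle). Supernatant PGE2 by competitive peroxidase EIA at 450 nm (50–6400 pg/ml) against vehicle control. Mean ± SEM, three experiments in triplicate.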

The target in assay [3] is T1, Nitric oxide synthase, inducible (Mus musculus). The assay is described as follows: Activation of iNOS in LPS-stimulated mouse J774 cells assessed as stimulation of nitric oxide generation at 10 uM. The format is cell-based. The method, boiled down: as §1
Assay [4] concerns the target T3, Prostaglandin G/H synthase 2 (Homo sapiens) (UniProt P35354).
T3 sequence (whole entry): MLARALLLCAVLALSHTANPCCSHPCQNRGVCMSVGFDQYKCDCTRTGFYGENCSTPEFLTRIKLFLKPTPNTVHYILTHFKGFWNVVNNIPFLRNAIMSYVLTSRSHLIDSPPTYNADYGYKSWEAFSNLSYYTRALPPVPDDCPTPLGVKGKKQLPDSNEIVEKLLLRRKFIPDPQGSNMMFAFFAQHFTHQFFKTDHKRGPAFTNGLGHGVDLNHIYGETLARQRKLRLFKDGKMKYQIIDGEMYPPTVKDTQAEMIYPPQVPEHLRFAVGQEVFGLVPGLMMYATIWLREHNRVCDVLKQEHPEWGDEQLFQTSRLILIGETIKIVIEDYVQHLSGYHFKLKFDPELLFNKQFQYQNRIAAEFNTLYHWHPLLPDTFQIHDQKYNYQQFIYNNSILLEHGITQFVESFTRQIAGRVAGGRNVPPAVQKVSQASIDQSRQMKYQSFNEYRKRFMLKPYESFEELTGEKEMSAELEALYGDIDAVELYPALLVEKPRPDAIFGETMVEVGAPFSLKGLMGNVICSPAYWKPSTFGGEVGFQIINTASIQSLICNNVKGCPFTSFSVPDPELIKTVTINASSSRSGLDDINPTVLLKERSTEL
The assay is described as follows: Activation of COX2 in LPS-stimulated human whole blood assessed as stimulation of PGE2 production at 10 uM […]. The class given is tissue-based. The method, boiled down:
(§2)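 Heparinized (10 IU) whole blood from young healthy volunteers, drawn 48 h after 300 mg oral aspirin to suppress platelet COX-1. 1 ml aliquots; compound added in DMSO (final 10 µM) before LPS 10 µg/ml, 24 h at 37 °C. Plasma stored at -70 °C, PGE2 by competitive peroxidase EIA at 450 nm (range 50–6400 pg/ml). Mean ± SEM, three experiments in triplicate.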

Assay [5] addresses T4, Prostaglandin G/H synthase 2 (Homo sapiens, UniProt P35354).
T4 sequence (P35354 whole entry): T3 sequence (whole entry)
The assay is described as follows: Inhibition of COX2 in LPS-stimulated human whole blood assessed as inhibition of PGE2 production by […]. The format is tissue-based. The method, boiled down: as §2

For assay [6], the target named is T3, Prostaglandin G/H synthase 2 (Homo sapiens). The note with it: Blood, at 10 µM.

As for `COc1ccc2c(c1)c(CC(=O)O)c(C)n2C(=O)c1ccc(Cl)cc1`, the inhibition – broadly, the drop in the measured response relative to a control, in per cent – in assay [1] turned out to be 90%.

Consider `CC(Sc1nc2sc(-c3ccccc3)cc2c(=O)n1N)C(=O)O` (stereo unspecified), for which the Activity in assay [2] turned out to be 250%; in assay [3] it was 52%; in assay [4], 90%.

For the molecule `CS(=O)(=O)Nn1c(Sc2ccc([N+](=O)[O-])cc2[N+](=O)[O-])nc2sc(-c3ccccc3)cc2c1=O`, the IC50 (as a rule, the concentration at which inhibition is half-maximal) in assay [5] was 3.4 µM. Besides, the inhibition in assay [1] and in assay [6] was 100% in each case.

In the case of `CC(Sc1nc2ccccc2c(=O)n1N)C(=O)O` (stereo unspecified), in assay [5], the IC50 worked out at 5.8 µM. Further, the inhibition in assay [1] stood at 50%; in assay [6] it was 88%.

Consider `Cc1ccc(-c2cc(C(F)(F)F)nn2-c2ccc(S(N)(=O)=O)cc2)cc1`, for which the inhibition in assay [1] amounted to 96%.

`CC(Sc1nc2c(sc3ccccc32)c(=O)n1N)C(=O)O` (stereo unspecified): the Activity was 52% in assay [2], 10% in assay [3] and 6% in assay [4].

With `Nn1c(SC(C(=O)O)c2ccccc2)nc2ccsc2c1=O` (stereo unspecified), the inhibition in assay [1] is 55%.

On to `Nn1c(Sc2ccc([N+](=O)[O-])cc2[N+](=O)[O-])nc2sc(-c3ccccc3)cc2c1=O`, for which the figures for the inhibition in assay [1] and in assay [6] were 60% and 75%, respectively.

Turning to `Nn1c(SC(C(=O)O)c2ccccc2)nc2ccccc2c1=O` (stereo unspecified), the Activity worked out at 30% in assay [2], 5% in assay [3] and 21% in assay [4].

For the molecule `Nn1c(SC(C(=O)O)c2ccccc2)nc2ccc(Br)cc2c1=O` (stereo unspecified), the IC50 in assay [5] amounted to 7 µM. In addition, the inhibition in assay [1] amounted to 38%; in assay [6], 70%.

`Nn1c(SC2CCCCC2)nc2sc(-c3ccccc3)cc2c1=O`: the inhibition was found to be 70% in assay [1] and 90% in assay [6].

In the case of `Cc1sc2nc(SC(C(=O)O)c3ccccc3)n(N)c(=O)c2c1C` (stereo unspecified), the Activity in assay [2] was determined as 346%; in assay [3] it was 11%; in assay [4] it was 205%.

`CC(Sc1nc2c([nH]c3ccccc32)c(=O)n1N)C(=O)O` (stereo unspecified): the Activity in assay [2] came to 180%; in assay [3], 35%; in assay [4] it was 28%.

These data come from ChEMBL document CHEMBL1152748, “Inhibition of iNOS and COX-2 in human whole blood ex vivo and monocyte-macrophage J774 cells by a new group of aminothiopyrimidone derivatives” (Bioorg Med Chem, 2009).
